The text below walks through data of ChEMBL document CHEMBL4665843, “Automated Design of Macrocycles for Therapeutic Applications: From Small Molecules to Peptides and Proteins” (J Med Chem, 2020).

The target in experiment [1] is Glucagon-like peptide 1 receptor (Homo sapiens, UniProt P43220). The experiment in a line: Agonist activity at human GLP-1 receptor expressed in HEK293 cells assessed as induction of cAMP accumulation incubated for 30 mins by HTRF assay. The experiment is classed as functional, cell-based. In a few lines: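 HEK-293 cells stably expressing human receptor, grown in DMEM/10% FBS, frozen, thawed and washed in HBSS/20 mM HEPES/0.1% HSA; resuspended with 2 mM IBMX. 5000 cells/well incubated with peptide 30 min at room temperature; cAMP by HTRF kit, 1 h with reagents in lysis buffer, 665/620 nm fluorescence ratio.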
(In general: Changes in cAMP serve as a functional read-out for many G protein-coupled receptors.)

Another experiment concerns the target Glucagon receptor (Homo sapiens, UniProt P47871). The experiment in a line: Agonist activity at human glucagon receptor expressed in HEK293 cells assessed as induction of cAMP accumulation incubated for 30 mins by HTRF assay. The experiment is classed as functional, cell-based.
For the next experiment, the target named is T1, Carboxypeptidase B2 (Homo sapiens, UniProt Q96IY4).
T1 sequence (Q96IY4 whole entry): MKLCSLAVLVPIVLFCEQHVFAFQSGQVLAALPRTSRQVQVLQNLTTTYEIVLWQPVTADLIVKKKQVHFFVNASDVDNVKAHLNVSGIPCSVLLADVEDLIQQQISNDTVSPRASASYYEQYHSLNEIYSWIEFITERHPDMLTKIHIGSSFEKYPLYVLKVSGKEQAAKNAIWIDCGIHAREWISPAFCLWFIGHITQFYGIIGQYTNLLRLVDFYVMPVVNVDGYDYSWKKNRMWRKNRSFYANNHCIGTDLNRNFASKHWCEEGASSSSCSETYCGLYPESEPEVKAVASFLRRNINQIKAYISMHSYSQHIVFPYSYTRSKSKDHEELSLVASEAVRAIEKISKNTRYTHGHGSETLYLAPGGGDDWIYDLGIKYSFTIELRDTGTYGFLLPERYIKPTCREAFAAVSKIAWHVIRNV
Put plainly: Inhibition of TAFIalpha in human plasma incubated for 15 mins by chromogenic assay. The experiment is classed as cell-free. In a few lines: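 Plasma TAFI activity kit: TAFIa (2.5 μg/mL) preincubated with compound (from 2.5 mM DMSO stock) in 20 mM HEPES, 150 mM NaCl, pH 7.4, 15 min at room temperature; reaction started with developer (1:2 prediluted) and followed at 420 nm for 15 min. IC50 from serial dilutions in duplicate; mean (SEM) of n = 2 within one experiment.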

Each structure is given as a SMILES string.

Glucagon-like peptide 1 receptor, sequence (P43220 whole entry): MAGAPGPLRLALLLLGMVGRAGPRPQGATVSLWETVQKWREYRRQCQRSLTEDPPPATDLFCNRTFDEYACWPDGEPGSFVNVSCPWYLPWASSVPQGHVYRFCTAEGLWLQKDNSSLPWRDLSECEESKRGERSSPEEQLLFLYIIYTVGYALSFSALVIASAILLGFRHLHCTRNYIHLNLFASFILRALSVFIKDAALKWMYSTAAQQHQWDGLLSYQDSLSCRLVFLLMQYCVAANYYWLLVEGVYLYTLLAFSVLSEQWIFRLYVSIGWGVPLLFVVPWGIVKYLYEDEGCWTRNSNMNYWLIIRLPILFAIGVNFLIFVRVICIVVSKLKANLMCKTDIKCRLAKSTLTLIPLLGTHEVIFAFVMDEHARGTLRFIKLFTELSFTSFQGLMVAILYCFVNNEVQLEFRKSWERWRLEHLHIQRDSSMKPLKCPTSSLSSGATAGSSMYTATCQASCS
Glucagon receptor, sequence (P47871 whole entry): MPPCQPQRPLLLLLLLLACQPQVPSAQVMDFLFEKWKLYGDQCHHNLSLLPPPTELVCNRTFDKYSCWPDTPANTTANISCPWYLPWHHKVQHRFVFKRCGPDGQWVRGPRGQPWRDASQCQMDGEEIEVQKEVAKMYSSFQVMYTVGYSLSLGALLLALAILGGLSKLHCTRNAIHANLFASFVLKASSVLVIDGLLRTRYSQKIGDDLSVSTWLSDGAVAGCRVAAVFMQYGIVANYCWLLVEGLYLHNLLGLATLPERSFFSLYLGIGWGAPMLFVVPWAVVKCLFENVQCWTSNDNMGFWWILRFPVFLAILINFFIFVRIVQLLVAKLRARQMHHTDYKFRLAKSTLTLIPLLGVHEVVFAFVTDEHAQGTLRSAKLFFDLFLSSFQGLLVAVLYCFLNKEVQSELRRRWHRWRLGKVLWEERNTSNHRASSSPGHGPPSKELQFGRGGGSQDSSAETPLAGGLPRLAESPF

The EC50 is the midpoint of the concentration-response curve. With `CC[C@H](C)[C@H](NC(=O)[C@H](Cc1ccccc1)NC(=O)[C@H](CC(=O)O)NC(=O)[C@H](CCC(N)=O)NC(=O)[C@H](C)NC(=O)[C@H](CCCNC(=N)N)NC(=O)[C@H](CCCNC(=N)N)NC(=O)[C@H](CO)NC(=O)[C@H](CC(=O)O)NC(=O)[C@H](CCSC)NC(=O)[C@H](CCC(N)=O)NC(=O)[C@H](CCCCN)NC(=O)[C@H](CO)NC(=O)[C@H](CC(C)C)NC(=O)[C@H](CC(=O)O)NC(=O)[C@H](CO)NC(=O)[C@@H](NC(=O)[C@H](Cc1ccccc1)NC(=O)[C@@H](NC(=O)CNC(=O)[C@H](CCC(N)=O)NC(=O)[C@H](CO)NC(=O)[C@@H](N)Cc1cnc[nH]1)[C@@H](C)O)[C@@H](C)O)C(=O)N[C@@H](CCC(=O)O)C(=O)N[C@@H](Cc1c[nH]c2ccccc12)C(=O)N[C@@H](CC(C)C)C(=O)N[C@@H](CCCCN)C(=O)N[C@@H](CC(N)=O)C(=O)NCC(=O)NCC(=O)N1CCC[C@H]1C(=O)N[C@@H](CO)C(=O)N[C@@H](CO)C(=O)NCC(=O)N[C@@H](C)C(=O)N1CCC[C@H]1C(=O)N1CCC[C@H]1C(=O)N1CCC[C@H]1C(=O)N[C@@H](CO)C(N)=O`, the values for the concentration for a half-maximal effect (EC50) (in experiment [1]; on Glucagon receptor) were 0.0183 nM and 0.0286 nM, respectively.
The matching figures for `CC[C@H](C)[C@H](NC(=O)[C@H](Cc1ccccc1)NC(=O)[C@H](CC(=O)O)NC(=O)[C@H](CCC(N)=O)NC(=O)[C@H](C)NC(=O)[C@H](CCCNC(=N)N)NC(=O)[C@H](CCCNC(=N)N)NC(=O)[C@H](CO)NC(=O)[C@H](CC(=O)O)NC(=O)[C@]1(C)CCC/C=C\CCC[C@](C)(NC(=O)[C@H](CC(=O)O)NC(=O)[C@H](CO)NC(=O)[C@@H](NC(=O)[C@H](Cc2ccccc2)NC(=O)[C@@H](NC(=O)CNC(=O)[C@H](CCC(N)=O)NC(=O)[C@H](CO)NC(=O)[C@@H](N)Cc2cnc[nH]2)[C@@H](C)O)[C@@H](C)O)C(=O)N[C@@H](CO)C(=O)N[C@@H](CCCCN)C(=O)N[C@@H](CCC(N)=O)C(=O)N1)C(=O)N[C@@H](CCC(=O)O)C(=O)N[C@@H](Cc1c[nH]c2ccccc12)C(=O)N[C@@H](CC(C)C)C(=O)N[C@@H](CCCCN)C(=O)N[C@@H](CC(N)=O)C(=O)NCC(=O)NCC(=O)N1CCC[C@H]1C(=O)N[C@@H](CO)C(=O)N[C@@H](CO)C(=O)NCC(=O)N[C@@H](C)C(=O)N1CCC[C@H]1C(=O)N1CCC[C@H]1C(=O)N1CCC[C@H]1C(=O)N[C@@H](CO)C(N)=O`: 0.0074 nM and 0.0023 nM.
A word on the IC50: it is the midpoint of a concentration-inhibition curve. At Carboxypeptidase B2, `CC(C)[C@@H]1NC(=O)[C@H](NC(=O)N[C@@H](CCCCN)C(=O)O)Cc2ccc(cc2)NC(=O)c2coc1n2` displayed an IC50 of 52 nM.
The same measure, in the same setting: the value for `CC(C)[C@@H]1NC(=O)[C@H](NC(=O)N[C@@H](CCCCN)C(=O)O)CCCCNC(=O)c2coc1n2` was 42 nM; that for `CC(C)[C@@H]1NC(=O)[C@H](NC(=O)N[C@@H](CCCCN)C(=O)O)CCCCNC(=O)c2csc1n2` was 10 nM.
